Measurements taken from ChEMBL document CHEMBL6134855, “Peptidomimetics Activating the Proteasome: A New Perspective for Parkinson's Treatment” (J Med Chem, 2025).
The source made the active and inactive calls. No cut-off for these calls is given here. Where a SMILES comes first, the peptide text is derived from it. [ ]: non-standard residue; d: D form. N(4-MeOBn)Gly = COc1ccc(CNCC(=O)O)cc1; NMeY = CN[C@@H](Cc1ccc(O)cc1)C(=O)O; Gly(N-CH2CH2OH) = O=C(O)CNCCO; NMeK = CN[C@@H](CCCCN)C(=O)O; Nlys = NCCCCNCC(=O)O

What was measured:
[1] = target: T1, 20S proteasome (Homo sapiens) (UniProt P49721+P20618+P28074+P28062+P28065+P28072+P25786+P25787+P25788+P25789+P28066+P60900+O14818+Q8TAA3+P40306+A5LHX3+P49720+P28070+Q99436); assay: Activation of human erythrocyte-derived 20S proteasome chymotrypsin-like activity using Suc-LLVY-AMC as substrate at lower concentration measured every two mins for 60 mins by fluorescence based analysis; details: filed as activator
Summary of the method: (§1)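 Latent human 20S proteasome (0.002 mg/mL, 2.8 nM) in 50 mM Tris/HCl pH 8.0 with 2% DMSO. AMC substrates at 100 μM final (ex 380/em 460 nm); Dabcyl-EDANS at 15 μM final (ex 335/em 493 nm). Modulators at 1.0–50 μM; TAT- or 6R-containing constructs at 0.5–10 μM. Read every 2 min for 60 min at 37 °C. Activity relative to DMSO-treated proteasome (100%). ≥3 independent replicates.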

[2] = target: T1, 20S proteasome (Homo sapiens); assay: Activation of human erythrocyte-derived 20S proteasome using Dabcyl-EDANS as FRET-type substrate at 1.0 to 50 uM measured every two mins for 60 mins by fluorescence based analysis; type: cell-based; details: filed as activator, dose 1-50 µM; summary of the method: as §1
[3] = target: T1, 20S proteasome (Homo sapiens); assay: Activation of human erythrocyte-derived 20S proteasome using Dabcyl-EDANS as FRET-type substrate at lower concentration measured every two mins for 60 mins by fluorescence based analysis; type: cell-based; details: filed as activator; summary of the method: as §1
[4] = Proteolytic stability of compound in human plasma assessed as protease-mediated degradation by measuring compound remaining at 200 uM incubated for 30 mins by UHPLC analysis; type: ADME, cell-free; details: read-out: Stability
Summary of the method: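 Compound (200 μM final, dissolved in water) incubated in human serum at 37 °C for 30 min. Samples every 5 min quenched 1:1 with 6% TCA and centrifuged. Supernatant analysed by UHPLC (UV 223 nm) for intact compound; cleavage sites identified by MS.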

[5] = target: T1, 20S proteasome (Homo sapiens); assay: Activation of human erythrocyte-derived 20S proteasome using Dabcyl-EDANS as FRET-type substrate assessed as fold increase in activity at 1.0 to 50 uM measured every two mins for 60 mins by fluorescence based analysis relative to control; type: cell-based; details: filed as activator, dose 1-50 µM; summary of the method: as §1
[6] = target: T1, 20S proteasome (Homo sapiens); assay: Activation of human erythrocyte-derived 20S proteasome chymotrypsin-like activity using Suc-LLVY-AMC as substrate assessed as fold increase in activity at 1.0 to 50 uM measured every two mins for 60 mins by fluorescence based analysis relative to control; details: filed as activator, dose 1-50 µM; summary of the method: as §1
[7] = target: T1, 20S proteasome (Homo sapiens); assay: Activation of human erythrocyte-derived 20S proteasome chymotrypsin-like activity using Suc-LLVY-AMC as substrate at 1 uM measured every two mins for 60 mins by fluorescence based analysis; details: filed as activator; summary of the method: as §1
[8] = target: T1, 20S proteasome (Homo sapiens); assay: Activation of human erythrocyte-derived 20S proteasome chymotrypsin-like activity using succinyl-LeuLeuValTyr-AMC as substrate assessed as fold increase in activity incubated for 1 hr by fluorescence based analysis relative to control; details: filed as activator
Summary of the method: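 h20S proteasome 0.002 mg/mL (2.8 nM) in 50 mM Tris/HCl pH 8.0, 2% DMSO final. Suc-LLVY-AMC 100 μM final. Modulators 1.0–50 μM (TAT/6R constructs 0.5–10 μM). AMC fluorescence ex 380/em 460 nm read every 2 min for 60 min at 37 °C. Activity relative to DMSO-treated latent proteasome (100%); ≥3 replicates.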

[9] = target: T1, 20S proteasome (Homo sapiens); assay: Activation of human erythrocyte-derived 20S proteasome caspase-like activity using Z-LLE-AMC as substrate at lower concentration measured every two mins for 60 mins by fluorescence based analysis; details: filed as activator; summary of the method: as §1
[10] = target: T1, 20S proteasome (Homo sapiens); assay: Activation of human erythrocyte-derived 20S proteasome trypsin-like activity using Boc-LRR-AMC as substrate at lower concentration measured every two mins for 60 mins by fluorescence based analysis; details: filed as activator; summary of the method: as §1
[11] = target: T1, 20S proteasome (Homo sapiens); assay: Activation of human erythrocyte-derived 20S proteasome chymotrypsin-like activity using Suc-LLVY-AMC as substrate at 1.0 to 50 uM measured every two mins for 60 mins by fluorescence based analysis; details: filed as activator, dose 1-50 µM
[12] = Permeability of compound in PBS incubated for 22 hrs by PAMPA-BBB assay; type: ADME
Summary of the method: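 PAMPA-BBB with a 2% porcine brain lipid membrane. Compounds were diluted from 10 mM aqueous stocks to 500 μM in 0.1 M PBS containing 5% DMSO and incubated 22 h at 37 °C with shaking at 250 rpm. Read-out was fluorescence after reaction with 0.02% fluorescamine (absorbance at 290 nm for propranolol). Pe calculated as linear permeation velocity. Three biological replicates.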

[13] = target: T1, 20S proteasome (Homo sapiens); assay: Activation of human erythrocyte-derived 20S proteasome chymotrypsin-like activity using Suc-LLVY-AMC as substrate at higher concentration measured every two mins for 60 mins by fluorescence based analysis; details: filed as activator; summary of the method: as §1

C[C@@H](O)[C@H](NC(=O)[C@H](Cc1ccccc1)NC(=O)[C@H](Cc1ccc(O)cc1)NC(=O)CNCCCCN)C(=O)NCC(=O)N[C@@H](CO)C(=O)N[C@@H](CCCCN)C(=O)N[C@@H](CC(=O)O)C(=O)N[C@@H](Cc1ccc(O)cc1)C(=O)N[C@@H](CCCNC(=N)N)C(=O)N[C@@H](CCCNC(=N)N)C(=O)N[C@@H](Cc1ccc(O)cc1)C(=O)N[C@@H](Cc1ccc(O)cc1)C(=O)N[C@@H](CO)C(=O)O (H-[Nlys]YFTGSKDYRRYYS-OH)
Activity [1]: Active | Activity [2]: Active | Activity [3]: Active

H-KYFTGSKDYRRYYS-OH
remaining at 0.5 h, 200 µM [4]: ≤ 10% | Activity [1]: Active | Activity [3]: Active

H-KYFTGSKDWRSYYS-OH
remaining at 0.5 h, 200 µM [4]: ≤ 10% | fold change (FC) [5]: 12 | fold change (FC) [6]: 8

COc1ccc(CN(CC(=O)N[C@@H](Cc2ccccc2)C(=O)N[C@H](C(=O)NCC(=O)N[C@@H](CO)C(=O)N[C@@H](CCCCN)C(=O)N[C@@H](CC(=O)O)C(=O)N[C@@H](Cc2ccc(O)cc2)C(=O)N[C@@H](CCCNC(=N)N)C(=O)N[C@@H](CCCNC(=N)N)C(=O)N[C@@H](Cc2ccc(O)cc2)C(=O)N[C@@H](Cc2ccc(O)cc2)C(=O)N[C@@H](CO)C(=O)O)[C@@H](C)O)C(=O)[C@@H](N)CCCCN)cc1 (H-K[N(4-MeOBn)Gly]FTGSKDYRRYYS-OH)
Activity [7]: Moderate_effect

N=C(N)NCCC[C@H](NC(=O)CN)C(=O)N[C@@H](CCCCN)C(=O)N[C@@H](CCCCN)C(=O)N[C@@H](CCCNC(=N)N)C(=O)N[C@@H](CCCNC(=N)N)C(=O)N[C@@H](CCC(N)=O)C(=O)N1Cc2ccccc2CC1C(=O)N1[C@@H](C(=O)N[C@@H](CCCNC(=N)N)C(=O)N2CCC[C@H]2C(=O)N[C@@H](CO)C(=O)O)C[C@@H]2CCCC[C@@H]21 (some centres not stated)
fold change (FC) [8]: 8

COc1ccc(CN(CC(=O)N[C@@H](CCCNC(=N)N)C(=O)N[C@@H](CCCNC(=N)N)C(=O)N[C@@H](Cc2ccc(O)cc2)C(=O)N[C@@H](Cc2ccc(O)cc2)C(=O)N[C@@H](CO)C(=O)O)C(=O)[C@H](CC(=O)O)NC(=O)[C@H](CCCCN)NC(=O)[C@H](CO)NC(=O)CNC(=O)[C@@H](NC(=O)[C@H](Cc2ccccc2)NC(=O)[C@H](Cc2ccc(O)cc2)NC(=O)[C@@H](N)CCCCN)[C@@H](C)O)cc1 (H-KYFTGSKD[N(4-MeOBn)Gly]RRYYS-OH)
remaining at 0.5 h, 200 µM [4]: < 30% | Activity [1]: Active | Activity [9]: Weak_effect | Activity [2]: Active | Activity [3]: Active | Activity [10]: Weak_effect

C[C@@H](O)[C@H](NC(=O)[C@H](Cc1ccccc1)NC(=O)[C@H](Cc1ccc(O)cc1)NC(=O)[C@@H](N)CCCCN)C(=O)NCC(=O)N[C@@H](CO)C(=O)N[C@@H](CCCCN)C(=O)N[C@@H](CC(=O)O)C(=O)N[C@@H](Cc1c[nH]c2ccccc12)C(=O)N[C@@H](CCCNC(=N)N)C(=O)N(CCO)CC(=O)N[C@@H](Cc1ccc(O)cc1)C(=O)N[C@@H](Cc1ccc(O)cc1)C(=O)N[C@@H](CO)C(=O)O (H-KYFTGSKDWR[Gly(N-CH2CH2OH)]YYS-OH)
Activity [11]: Active; Lower Capacity Of Activation Is Observed | Activity [2]: Active

C[C@@H](O)[C@H](NC(=O)[C@H](Cc1ccccc1)NC(=O)[C@H](Cc1ccc(O)cc1)NC(=O)CNCCCCN)C(=O)NCC(=O)N[C@@H](CO)C(=O)N[C@@H](CCCCN)C(=O)N[C@@H](CC(=O)O)C(=O)N[C@@H](Cc1c[nH]c2ccccc12)C(=O)N[C@@H](CCCNC(=N)N)C(=O)N[C@@H](CO)C(=O)N[C@@H](Cc1ccc(O)cc1)C(=O)N[C@@H](Cc1ccc(O)cc1)C(=O)N[C@@H](CO)C(=O)O (H-[Nlys]YFTGSKDWRSYYS-OH)
permeability [12]: Impermeable

C[C@@H](O)[C@H](NC(=O)[C@H](Cc1ccccc1)NC(=O)[C@H](Cc1ccc(O)cc1)NC(=O)CNCCCCN)C(=O)NCC(=O)N[C@@H](CO)C(=O)N[C@@H](CCCCN)C(=O)N[C@@H](CC(=O)O)C(=O)N[C@@H](Cc1c[nH]c2ccccc12)C(=O)N[C@@H](CCCNC(=N)N)C(=O)N(CCO)CC(=O)N[C@@H](Cc1ccc(O)cc1)C(=O)N[C@@H](Cc1ccc(O)cc1)C(=O)N[C@@H](CO)C(=O)O (H-[Nlys]YFTGSKDWR[Gly(N-CH2CH2OH)]YYS-OH)
Activity [11]: Active; Lower Capacity Of Activation Is Observed | Activity [2]: Active

C[C@@H](O)[C@H](NC(=O)[C@H](Cc1ccccc1)NC(=O)[C@H](Cc1ccc(O)cc1)NC(=O)CNCCCCN)C(=O)NCC(=O)N[C@@H](CO)C(=O)N(CCCCN)CC(=O)N[C@@H](CC(=O)O)C(=O)N[C@@H](Cc1ccc(O)cc1)C(=O)N[C@@H](CCCNC(=N)N)C(=O)N[C@@H](CCCNC(=N)N)C(=O)N[C@@H](Cc1ccc(O)cc1)C(=O)N[C@@H](Cc1ccc(O)cc1)C(=O)N[C@@H](CO)C(=O)O (H-[Nlys]YFTGS[Nlys]DYRRYYS-OH)
Activity [7]: Moderate_effect | Activity [13]: Active

CN[C@@H](CCCCN)C(=O)N(C)[C@@H](Cc1ccc(O)cc1)C(=O)N[C@@H](Cc1ccccc1)C(=O)N[C@H](C(=O)NCC(=O)N[C@@H](CO)C(=O)N[C@@H](CCCCN)C(=O)N[C@@H](CC(=O)O)C(=O)N[C@@H](Cc1c[nH]c2ccccc12)C(=O)N[C@@H](CCCNC(=N)N)C(=O)N[C@@H](CO)C(=O)N[C@@H](Cc1ccc(O)cc1)C(=O)N[C@@H](Cc1ccc(O)cc1)C(=O)N[C@@H](CO)C(=O)O)[C@@H](C)O (H-[NMeK][NMeY]FTGSKDWRSYYS-OH)
Activity [2]: Active

NCCCC[C@H](NC(=O)[C@H](CCCCN)NC(=O)[C@@H](N)CCCCN)C(=O)Nc1cc(NC(=O)[C@H](CCCCN)NC(=O)[C@H](CCCCN)NC(=O)[C@@H](N)CCCCN)cc(NC(=O)[C@H](CCCCN)NC(=O)[C@H](CCCCN)NC(=O)[C@@H](N)CCCCN)c1
fold change (FC) [8]: 10

C[C@@H](O)[C@H](NC(=O)[C@H](Cc1ccccc1)NC(=O)[C@H](Cc1ccc(O)cc1)NC(=O)[C@@H](N)CCCCN)C(=O)NCC(=O)N[C@@H](CO)C(=O)N(CCCCN)CC(=O)N[C@@H](CC(=O)O)C(=O)N[C@@H](Cc1ccc(O)cc1)C(=O)N[C@@H](CCCNC(=N)N)C(=O)N[C@@H](CCCNC(=N)N)C(=O)N[C@@H](Cc1ccc(O)cc1)C(=O)N[C@@H](Cc1ccc(O)cc1)C(=O)N[C@@H](CO)C(=O)O (H-KYFTGS[Nlys]DYRRYYS-OH)
Activity [13]: Active

COc1ccc(CN(CC(=O)N[C@@H](CCCNC(=N)N)C(=O)N[C@@H](CCCNC(=N)N)C(=O)N[C@@H](Cc2ccc(O)cc2)C(=O)N[C@@H](Cc2ccc(O)cc2)C(=O)N[C@@H](CO)C(=O)O)C(=O)[C@H](CC(=O)O)NC(=O)[C@H](CCCCN)NC(=O)[C@H](CO)NC(=O)CNC(=O)[C@@H](NC(=O)[C@H](Cc2ccccc2)NC(=O)CN(Cc2ccc(OC)cc2)C(=O)[C@@H](N)CCCCN)[C@@H](C)O)cc1 (H-K[N(4-MeOBn)Gly]FTGSKD[N(4-MeOBn)Gly]RRYYS-OH)
Activity [1]: Active | Activity [9]: Weak_effect | Activity [2]: Active | Activity [3]: Active | Activity [10]: Weak_effect
